According to ChEMBL document CHEMBL1142636 (2000):

Experiments:
[1] = system: SNB-19; experiment: Growth inhibition of human SNB19 cells; format: functional
Procedure, shortened: (§1)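 Tested at the NCI in its human disease-oriented in vitro screen of 60 tumour cell lines, following the Monks et al. methods. Activity is expressed as GI50, given as log molar values.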

[2] = system: Malme-3M; experiment: Growth inhibition of human MALME-3M cells; format: functional
[3] = system: SR; experiment: Growth inhibition of human SR cells; format: functional; procedure, shortened: as §1
[4] = system: HCT-116; experiment: Growth inhibition of human HCT116 cells; format: functional
[5] = system: HCT-15; experiment: Growth inhibition of human HCT15 cells; format: functional
[6] = Growth inhibition of human LXFL529 cells; format: functional; conditions: LXFL 529
[7] = system: NCI-H322M; experiment: Growth inhibition of human NCI-H322M cells; format: functional
[8] = Growth inhibition of human OVACR4 cells; format: functional
[9] = system: K562; experiment: Growth inhibition of human K562 cells; format: functional
[10] = Growth inhibition of human […] cells; format: functional
[11] = system: SF-268; experiment: Growth inhibition of human SF268 cells; format: functional; procedure, shortened: as §1
[12] = system: IGROV-1; experiment: Growth inhibition of human IGROV1 cells; format: functional
[13] = system: UACC-62; experiment: Growth inhibition of human UACC62 cells; format: functional; procedure, shortened: as §1
[14] = system: SK-MEL-2; experiment: Growth inhibition of human SK-MEL-2 cells; format: functional; procedure, shortened: as §1
[15] = system: UO-31; experiment: Growth inhibition of human UO31 cells; format: functional; procedure, shortened: as §1
[16] = system: SNB-75; experiment: Growth inhibition of human SNB75 cells; format: functional; procedure, shortened: as §1
[17] = system: NCI-H522; experiment: Growth inhibition of human NCI-H522 cells; format: functional
[18] = system: SK-MEL-5; experiment: Growth inhibition of human SK-MEL-5 cells; format: functional; procedure, shortened: as §1
[19] = Growth inhibition of human DMS144 cells; format: functional
[20] = system: A549; experiment: Growth inhibition of human A549 cells; format: functional
[21] = system: ACHN; experiment: Growth inhibition of human ACHN cells; format: functional
[22] = system: SK-OV-3; experiment: Growth inhibition of human SK-OV-3 cells; format: functional; procedure, shortened: as §1
[23] = system: M19-MEL; experiment: Growth inhibition of human M19-MEL cells; format: functional
[24] = Growth inhibition of human HL60(TB) cells; format: functional, HL-60(TB); conditions: HL-60
[25] = system: U-251; experiment: Growth inhibition of human U251 cells; format: functional; procedure, shortened: as §1
[26] = Growth inhibition of human OVACR5 cells; format: functional
[27] = system: KM-20L2; experiment: Growth inhibition of human KM20L2 cells; format: functional
[28] = system: TK-10; experiment: Growth inhibition of human TK10 cells; format: functional; procedure, shortened: as §1
[29] = system: MOLT-4; experiment: Growth inhibition of human MOLT4 cells; format: functional
[30] = system: XF498; experiment: Growth inhibition of human XF498 cells; format: functional; procedure, shortened: as §1
[31] = system: COLO 205; experiment: Growth inhibition of human COLO205 cells; format: functional
[32] = system: DLD-1; experiment: Growth inhibition of human DLD1 cells; format: functional
[33] = Growth inhibition of human RPMI8266 cells; format: functional
[34] = system: 786-0; experiment: Growth inhibition of human 786-0 cells; format: functional
[35] = system: M14; experiment: Growth inhibition of human M14 cells; format: functional
[36] = system: SW-620; experiment: Growth inhibition of human SW620 cells; format: functional; procedure, shortened: as §1
[37] = Growth inhibition of human OVACR8 cells; format: functional
[38] = system: SF-539; experiment: Growth inhibition of human SF539 cells; format: functional; procedure, shortened: as §1
[39] = system: NCI-H460; experiment: Growth inhibition of human NCI-H460 cells; format: functional
[40] = system: NCI-H226; experiment: Growth inhibition of human NCI-H226 cells; format: functional
[41] = system: DMS-273; experiment: Growth inhibition of human DMS273 cells; format: functional
[42] = system: LOX IMVI; experiment: Growth inhibition of human LOX IMVI cells; format: functional
[43] = system: SK-MEL-28; experiment: Growth inhibition of human SK-MEL-28 cells; format: functional; procedure, shortened: as §1
[44] = system: HCC 2998; experiment: Growth inhibition of human HCC2998 cells; format: functional
[45] = system: CCRF-CEM; experiment: Growth inhibition of human CCRF-CEM cells; format: functional
[46] = system: HOP-92; experiment: Growth inhibition of human HOP92 cells; format: functional
[47] = system: HOP-62; experiment: Growth inhibition of human HOP62 cells; format: functional
[48] = system: HOP-18; experiment: Growth inhibition of human HOP18 cells; format: functional
[49] = system: SN12C; experiment: Growth inhibition of human SN12C cells; format: functional; procedure, shortened: as §1
[50] = system: RXF 393; experiment: Growth inhibition of human […] cells; format: functional
[51] = system: HT-29; experiment: Growth inhibition of human HT29 cells; format: functional
[52] = system: KM12; experiment: Growth inhibition of human KM12 cells; format: functional

## COc1ccc2c([nH]c3cc(O)c(C)cc32)c1CC=C(C)C
[1]
  GI50: 25.1 µM
[2]
  GI50: 17.4 µM
[3]
  GI50: 7.24 µM
[4]
  GI50: 12 µM
[5]
  GI50: 5.13 µM
[6]
  GI50: 8.71 µM
[7]
  GI50: 10.7 µM
[8]
  GI50: 22.4 µM
[9]
  GI50: 5.75 µM
[10]
  GI50: 5.37 µM
[11]
  GI50: 9.55 µM
[12]
  GI50: 2.29 µM
[13]
  GI50: 9.12 µM
[14]
  GI50: 25.1 µM
[15]
  GI50: 14.5 µM
[16]
  GI50: 11.5 µM
[17]
  GI50: 5.89 µM
[18]
  GI50: 8.13 µM
[19]
  GI50: 20.9 µM
[20]
  GI50: 8.51 µM
[21]
  GI50: 9.33 µM
[22]
  GI50: 25.1 µM
[23]
  GI50: 12.3 µM
[24]
  GI50: 7.94 µM
[25]
  GI50: 5.89 µM
[26]
  GI50: 25.1 µM
[27]
  GI50: 16.2 µM
[28]
  GI50: 5.01 µM
[29]
  GI50: 4.9 µM
[30]
  GI50: 25.1 µM
[31]
  GI50: 25.1 µM
[32]
  GI50: 9.12 µM
[33]
  GI50: 8.32 µM
[34]
  GI50: 4.37 µM
[35]
  GI50: 1.62 µM
[36]
  GI50: 6.76 µM
[37]
  GI50: 4.47 µM
[38]
  GI50: 7.94 µM
[39]
  GI50: 5.62 µM
[40]
  GI50: 25.1 µM
[41]
  GI50: 8.51 µM
[42]
  GI50: 4.37 µM
[43]
  GI50: 25.1 µM
[44]
  GI50: 5.5 µM
[45]
  GI50: 5.37 µM
[46]
  GI50: 7.94 µM

## COc1cc(C)cc2c1[nH]c1ccccc12 [MURRAYAFOLINE A]
[1]
  GI50: 25.1 µM
[2]
  GI50: 8.13 µM
[3]
  GI50: 10.2 µM
[47]
  GI50: 6.31 µM
[4]
  GI50: 11.5 µM
[5]
  GI50: 7.41 µM
[6]
  GI50: 18.2 µM
[7]
  GI50: 12.9 µM
[8]
  GI50: 25.1 µM
[9]
  GI50: 25.1 µM
[48]
  GI50: 0.288 µM
[10]
  GI50: 8.91 µM
[11]
  GI50: 14.5 µM
[12]
  GI50: 14.8 µM
[13]
  GI50: 15.1 µM
[14]
  GI50: 7.41 µM
[15]
  GI50: 15.1 µM
[16]
  GI50: 25.1 µM
[17]
  GI50: 4.27 µM
[18]
  GI50: 9.12 µM
[19]
  GI50: 9.55 µM
[20]
  GI50: 1.15 µM
[21]
  GI50: 23.4 µM
[22]
  GI50: 20.9 µM
[23]
  GI50: 18.2 µM
[49]
  GI50: 14.1 µM
[24]
  GI50: 6.92 µM
[25]
  GI50: 10.5 µM
[26]
  GI50: 24.5 µM
[27]
  GI50: 7.59 µM
[28]
  GI50: 25.1 µM
[30]
  GI50: 22.4 µM
[31]
  GI50: 12.3 µM
[50]
  GI50: 9.33 µM
[32]
  GI50: 10.5 µM
[51]
  GI50: 7.76 µM
[33]
  GI50: 8.71 µM
[34]
  GI50: 9.33 µM
[35]
  GI50: 7.24 µM
[36]
  GI50: 8.32 µM
[37]
  GI50: 7.41 µM
[38]
  GI50: 6.03 µM
[39]
  GI50: 7.76 µM
[40]
  GI50: 8.51 µM
[41]
  GI50: 7.76 µM
[42]
  GI50: 12.6 µM
[43]
  GI50: 16.2 µM
[44]
  GI50: 14.8 µM
[45]
  GI50: 15.5 µM
[52]
  GI50: 8.13 µM
[46]
  GI50: 23.4 µM

## CC(C)=CCCC1(C)C=Cc2c(ccc3c2[nH]c2cc(O)c(C)cc23)O1 (configuration not stated)
[1]
  GI50: 25.1 µM
[2]
  GI50: 5.25 µM
[3]
  GI50: 5.5 µM
[47]
  GI50: 4.79 µM
[4]
  GI50: 8.71 µM
[5]
  GI50: 5.01 µM
[6]
  GI50: 5.13 µM
[7]
  GI50: 6.61 µM
[8]
  GI50: 7.94 µM
[9]
  GI50: 5.62 µM
[10]
  GI50: 4.79 µM
[11]
  GI50: 5.01 µM
[13]
  GI50: 9.33 µM
[14]
  GI50: 6.46 µM
[16]
  GI50: 12.9 µM
[17]
  GI50: 3.89 µM
[18]
  GI50: 4.9 µM
[19]
  GI50: 7.08 µM
[20]
  GI50: 6.61 µM
[21]
  GI50: 6.76 µM
[23]
  GI50: 6.92 µM
[49]
  GI50: 4.68 µM
[24]
  GI50: 9.55 µM
[25]
  GI50: 4.57 µM
[26]
  GI50: 19.5 µM
[27]
  GI50: 5.25 µM
[28]
  GI50: 16.6 µM
[29]
  GI50: 4.17 µM
[50]
  GI50: 5.25 µM
[32]
  GI50: 8.91 µM
[51]
  GI50: 4.9 µM
[33]
  GI50: 6.61 µM
[34]
  GI50: 4.27 µM
[35]
  GI50: 3.89 µM
[36]
  GI50: 4.68 µM
[37]
  GI50: 3.8 µM
[38]
  GI50: 4.57 µM
[39]
  GI50: 4.68 µM
[40]
  GI50: 7.08 µM
[41]
  GI50: 5.01 µM
[42]
  GI50: 4.57 µM
[44]
  GI50: 4.68 µM
[45]
  GI50: 5.01 µM
[52]
  GI50: 4.79 µM
[46]
  GI50: 4.27 µM

## Cc1cc2c(cc1O)[nH]c1cc3c(cc12)C=CC(C)(C)O3
[1]
  GI50: 25.1 µM
[2]
  GI50: 10 µM
[3]
  GI50: 6.46 µM
[47]
  GI50: 7.94 µM
[4]
  GI50: 12.9 µM
[5]
  GI50: 8.71 µM
[6]
  GI50: 9.33 µM
[7]
  GI50: 13.2 µM
[8]
  GI50: 10.5 µM
[9]
  GI50: 25.1 µM
[10]
  GI50: 7.24 µM
[11]
  GI50: 6.76 µM
[12]
  GI50: 22.9 µM
[13]
  GI50: 6.76 µM
[14]
  GI50: 25.1 µM
[15]
  GI50: 11.5 µM
[16]
  GI50: 11.2 µM
[17]
  GI50: 8.32 µM
[18]
  GI50: 17.4 µM
[19]
  GI50: 10.7 µM
[20]
  GI50: 6.46 µM
[21]
  GI50: 9.33 µM
[22]
  GI50: 25.1 µM
[23]
  GI50: 19.5 µM
[49]
  GI50: 6.31 µM
[24]
  GI50: 6.92 µM
[25]
  GI50: 6.03 µM
[26]
  GI50: 17.8 µM
[27]
  GI50: 9.33 µM
[28]
  GI50: 25.1 µM
[29]
  GI50: 0.00324 µM
[30]
  GI50: 25.1 µM
[31]
  GI50: 25.1 µM
[50]
  GI50: 4.9 µM
[32]
  GI50: 12.9 µM
[51]
  GI50: 11.7 µM
[33]
  GI50: 9.12 µM
[35]
  GI50: 6.03 µM
[36]
  GI50: 7.59 µM
[37]
  GI50: 4.57 µM
[38]
  GI50: 4.07 µM
[39]
  GI50: 5.37 µM
[40]
  GI50: 19.1 µM
[41]
  GI50: 5.01 µM
[42]
  GI50: 3.98 µM
[43]
  GI50: 14.5 µM
[44]
  GI50: 6.76 µM
[45]
  GI50: 20 µM
[52]
  GI50: 5.25 µM
[46]
  GI50: 9.77 µM
